Laboratory results from ChEMBL document CHEMBL4177760, “Ligand-Phospholipid Conjugation: A Versatile Strategy for Developing Long-Acting Ligands That Bind to Membrane Proteins by Restricting the Subcellular Localization of the Ligand” (J Med Chem, 2018).
Active and inactive are the calls of the source. The calls are words filed in the database; no cut-off is given here.

Columns and labels:
[1] = target: T1, Muscarinic acetylcholine receptor M5 (Rattus norvegicus, UniProt P08911); test: Displacement of [3H]NMS from muscarinic receptor M5 in Sprague-Dawley rat brain homogenates after 60 mins by liquid scintillation counting method
T1 sequence (P08911 whole entry): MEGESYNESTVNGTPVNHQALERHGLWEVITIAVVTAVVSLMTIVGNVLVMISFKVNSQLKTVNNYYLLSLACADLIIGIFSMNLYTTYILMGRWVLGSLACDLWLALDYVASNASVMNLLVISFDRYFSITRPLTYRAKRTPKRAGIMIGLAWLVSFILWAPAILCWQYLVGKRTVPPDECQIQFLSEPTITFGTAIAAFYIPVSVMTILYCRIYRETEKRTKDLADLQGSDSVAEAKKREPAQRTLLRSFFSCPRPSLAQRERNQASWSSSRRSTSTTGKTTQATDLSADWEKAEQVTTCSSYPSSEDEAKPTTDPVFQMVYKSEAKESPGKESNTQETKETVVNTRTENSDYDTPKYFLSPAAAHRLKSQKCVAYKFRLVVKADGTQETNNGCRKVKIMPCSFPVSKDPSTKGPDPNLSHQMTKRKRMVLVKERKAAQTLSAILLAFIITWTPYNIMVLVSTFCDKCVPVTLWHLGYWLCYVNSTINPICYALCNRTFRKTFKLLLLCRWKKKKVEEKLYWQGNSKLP

[2] = target: T2, Muscarinic acetylcholine receptor M1 (Rattus norvegicus, UniProt P08482); test: Displacement of [3H]NMS from muscarinic receptor M1 in Sprague-Dawley rat brain homogenates after 60 mins by liquid scintillation counting method
T2 sequence (P08482 whole entry): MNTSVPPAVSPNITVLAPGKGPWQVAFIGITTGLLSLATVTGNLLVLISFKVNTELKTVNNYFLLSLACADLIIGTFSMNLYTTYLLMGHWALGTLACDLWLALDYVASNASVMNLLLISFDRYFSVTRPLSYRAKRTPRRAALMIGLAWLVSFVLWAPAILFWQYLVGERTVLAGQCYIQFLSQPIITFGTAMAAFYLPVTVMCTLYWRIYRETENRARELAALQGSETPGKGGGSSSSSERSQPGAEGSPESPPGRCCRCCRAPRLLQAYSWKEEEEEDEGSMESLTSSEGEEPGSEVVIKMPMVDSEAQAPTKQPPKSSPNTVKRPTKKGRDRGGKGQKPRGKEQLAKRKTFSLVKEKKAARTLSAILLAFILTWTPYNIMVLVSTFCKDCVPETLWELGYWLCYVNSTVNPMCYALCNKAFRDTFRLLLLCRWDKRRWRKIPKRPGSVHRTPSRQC

[3] = target: Muscarinic acetylcholine receptor M3 (Rattus norvegicus, UniProt P08483); test: Displacement of [3H]NMS from muscarinic receptor M3 in Sprague-Dawley rat brain homogenates after 60 mins by liquid scintillation counting method
[4] = target: T3, Muscarinic acetylcholine receptor M2 (Rattus norvegicus, UniProt P10980); test: Displacement of [3H]NMS from muscarinic receptor M2 in Sprague-Dawley rat brain homogenates after 60 mins by liquid scintillation counting method
T3 sequence (P10980 whole entry): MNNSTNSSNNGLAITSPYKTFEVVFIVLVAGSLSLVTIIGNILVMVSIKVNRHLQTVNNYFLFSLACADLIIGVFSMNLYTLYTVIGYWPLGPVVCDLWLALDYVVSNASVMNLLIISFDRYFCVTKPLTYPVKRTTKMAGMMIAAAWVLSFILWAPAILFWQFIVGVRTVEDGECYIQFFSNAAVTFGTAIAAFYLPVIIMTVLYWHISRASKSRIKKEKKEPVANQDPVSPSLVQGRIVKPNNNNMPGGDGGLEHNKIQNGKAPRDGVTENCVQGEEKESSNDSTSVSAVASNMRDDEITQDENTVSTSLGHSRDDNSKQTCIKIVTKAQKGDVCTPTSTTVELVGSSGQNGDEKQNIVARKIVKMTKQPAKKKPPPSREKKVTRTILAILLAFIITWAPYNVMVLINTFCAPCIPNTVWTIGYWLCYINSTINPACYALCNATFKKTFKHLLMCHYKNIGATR

[5] = target: T4, Muscarinic acetylcholine receptor M4 (Rattus norvegicus, UniProt P08485); test: Displacement of [3H]NMS from muscarinic receptor M4 in Sprague-Dawley rat brain homogenates after 60 mins by liquid scintillation counting method
T4 sequence (P08485 whole entry): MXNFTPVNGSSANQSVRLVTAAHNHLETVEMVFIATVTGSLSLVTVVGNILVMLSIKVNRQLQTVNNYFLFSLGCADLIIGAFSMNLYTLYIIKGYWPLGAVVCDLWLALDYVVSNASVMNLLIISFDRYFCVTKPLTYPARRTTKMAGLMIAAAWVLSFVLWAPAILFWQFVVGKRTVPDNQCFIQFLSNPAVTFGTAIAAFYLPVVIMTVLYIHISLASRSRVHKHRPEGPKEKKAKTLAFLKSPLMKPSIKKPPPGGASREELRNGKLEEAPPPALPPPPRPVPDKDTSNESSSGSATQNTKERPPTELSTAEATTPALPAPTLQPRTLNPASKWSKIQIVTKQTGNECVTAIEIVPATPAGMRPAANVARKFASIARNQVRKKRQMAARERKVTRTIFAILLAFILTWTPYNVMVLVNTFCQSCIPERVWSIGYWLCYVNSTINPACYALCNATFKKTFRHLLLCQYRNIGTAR

[6] = system: Rattus norvegicus; test: In vivo displacement of [3H]NMS from muscarinic receptor in rat bladder assessed as increase in [3H]NMS Kdapp at 10 uM administered via intravesical instillation measured after 30 mins; assay type: functional, organism-based
In short: (§1)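 Rats received the compound by intravesical instillation. Bladders were dissected 30 min or 24 h afterwards and [3H]N-methyl scopolamine binding to bladder muscarinic receptors was measured directly. The apparent Kd (Kdapp) of the radioligand was calculated and compared against control animals.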

[7] = target: Muscarinic acetylcholine receptor; test: Displacement of [3H]NMS from muscarinic receptor in Sprague-Dawley rat brain homogenates after 60 mins by liquid scintillation counting method
In short: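 Competition binding against [3H]N-methyl scopolamine in rat brain homogenates carrying muscarinic receptors; read-out as log IC50; data from at least four experiments.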

[8] = target: T5, Muscarinic acetylcholine receptor (Rattus norvegicus) (UniProt P08482+P08483+P08485+P08911+P10980); test: Displacement of [3H]NMS from muscarinic receptor in Sprague-Dawley rat brain homogenates assessed as remaining protein bound radioligand levels at 300 pM to 1 uM preincubated for 60 mins followed by double washout treatment by liquid scintillation counting method relative to control
In short: (§2)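 Rat brain homogenates incubated with test ligand at 25 °C. [3H]N-methyl scopolamine binding to muscarinic receptors measured before and after wash-out with ice-cold buffer and expressed as binding remaining. Based on at least four experiments.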

[9] = target: T5, Muscarinic acetylcholine receptor (Rattus norvegicus); test: Displacement of [3H]NMS from muscarinic receptor in Sprague-Dawley rat brain homogenates assessed as remaining protein bound radioligand levels at 300 pM to 1 uM after 60 mins by liquid scintillation counting method relative to control; in short: as §2
[10] = system: Rattus norvegicus; test: In vivo displacement of [3H]NMS from muscarinic receptor in rat bladder assessed as increase in [3H]NMS Kdapp at 10 uM administered via intravesical instillation measured after 24 hrs; assay type: functional, organism-based; in short: as §1
[11] = target: T5, Muscarinic acetylcholine receptor (Rattus norvegicus); test: Displacement of [3H]NMS from muscarinic receptor in Sprague-Dawley rat brain homogenates assessed as remaining protein bound radioligand levels at 300 pM to 1 uM preincubated for 60 mins followed by single washout treatment by liquid scintillation counting method relative to control; in short: as §2

Chain of Muscarinic acetylcholine receptor M3 (P08483 whole entry): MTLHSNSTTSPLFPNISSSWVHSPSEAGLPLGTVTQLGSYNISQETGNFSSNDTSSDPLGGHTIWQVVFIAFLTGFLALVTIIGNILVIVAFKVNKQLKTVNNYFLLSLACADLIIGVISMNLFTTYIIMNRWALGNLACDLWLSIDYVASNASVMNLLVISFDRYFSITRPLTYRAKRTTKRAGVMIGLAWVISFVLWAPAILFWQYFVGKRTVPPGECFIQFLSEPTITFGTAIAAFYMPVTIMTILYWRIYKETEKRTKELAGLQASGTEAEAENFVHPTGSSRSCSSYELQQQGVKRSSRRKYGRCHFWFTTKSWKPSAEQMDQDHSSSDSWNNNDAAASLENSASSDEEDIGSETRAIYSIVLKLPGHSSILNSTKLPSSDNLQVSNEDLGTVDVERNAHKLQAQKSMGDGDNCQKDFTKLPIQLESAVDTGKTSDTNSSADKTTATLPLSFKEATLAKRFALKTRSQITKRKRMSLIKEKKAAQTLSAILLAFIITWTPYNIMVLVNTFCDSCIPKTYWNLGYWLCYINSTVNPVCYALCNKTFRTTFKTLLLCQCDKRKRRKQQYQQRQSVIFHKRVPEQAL

| SMILES | Ki [1] [nM] | Ki [2] [nM] | Ki [3] [nM] | Ki [4] [nM] | Ki [5] [nM] | inhibition [6] | pIC50 [7] | Activity [8] [%] | Activity [9] [%] | inhibition [10] | Activity [11] [%] |
| --- | --- | --- | --- | --- | --- | --- | --- | --- | --- | --- | --- |
| CC(C)N(CC[C@H](c1ccccc1)c1cc(CCNC(=O)CCCCCNC(=O)COc2ccc(/C=C/C3=[N+]4C(=Cc5ccc(-c6cccs6)n5[B-]4(F)F)C=C3)cc2)ccc1O)C(C)C | 17.5 | 4.6 | 10.3 | 9 | 6.3 |  |  |  |  |  |  |
| CCCCCCCCCCCCCCCCCC(=O)OC[C@H](COP(=O)(O)OCCOCCOCCOCCOCCOCCOCCOCCOCCOCCNC(=O)CCCCCC(=O)NCCc1ccc(O)c([C@H](CCN(C(C)C)C(C)C)c2ccccc2)c1)OC(=O)CCCCCCCCCCCCCCCCC |  |  |  |  |  | Active | 8.53 | 2.1 | 6 | Active | 1.7 |
| CCCCCCCCCCCCCCCCCC(=O)OC[C@H](COP(=O)(O)OCCOCCOCCOCCOCCOCCNC(=O)CCCCCC(=O)NCCc1ccc(O)c([C@H](CCN(C(C)C)C(C)C)c2ccccc2)c1)OC(=O)CCCCCCCCCCCCCCCCC |  |  |  |  |  |  | 7.86 |  | 14.5 |  | 5.1 |
| CCCCCCCCCCCCCCCCCC(=O)OC[C@H](COP(=O)(O)OCCOCCOCCOCCOCCOCCOCCOCCNC(=O)CCCCCC(=O)NCCc1ccc(O)c([C@H](CCN(C(C)C)C(C)C)c2ccccc2)c1)OC(=O)CCCCCCCCCCCCCCCCC |  |  |  |  |  |  | 8.15 |  | 4.7 |  | 2.1 |
| CC(C)N(CC[C@H](c1ccccc1)c1cc(CCNC(=O)CCCCCC(=O)NCCOCCOCCOCCOCCOCCOCCOCCOCCOCCO)ccc1O)C(C)C.Cl |  |  |  |  |  |  | 7.88 | 63.5 | 7.1 |  | 34.9 |
| CCCCCCCCCCCCCCCCCC(=O)OC[C@H](COP(=O)(O)OCCOCCNC(=O)CCCCCC(=O)NCCc1ccc(O)c([C@H](CCN(C(C)C)C(C)C)c2ccccc2)c1)OC(=O)CCCCCCCCCCCCCCCCC |  |  |  |  |  |  | 6.91 |  | 66.4 |  | 59.2 |
| Cc1ccc(O)c([C@H](CCN(C(C)C)C(C)C)c2ccccc2)c1 [TOLTERODINE] | 2.2 | 1.4 |  |  | 3.1 | Active |  | 93.2 | 9 | inactive | 36.2 |
| CCCCCCCCCCCCCCCCCC(=O)OC[C@H](COP(=O)(O)OCCOCCOCCOCCNC(=O)CCCCCC(=O)NCCc1ccc(O)c([C@H](CCN(C(C)C)C(C)C)c2ccccc2)c1)OC(=O)CCCCCCCCCCCCCCCCC |  |  |  |  |  |  | 7.74 |  | 32.3 |  | 15.5 |
| CCCCCCCCCCCCCCCCCC(=O)OC[C@H](COP(=O)(O)OCCOCCOCCOCCOCCOCCOCCOCCOCCOCCOCCOCCNC(=O)CCCCCC(=O)NCCc1ccc(O)c([C@H](CCN(C(C)C)C(C)C)c2ccccc2)c1)OC(=O)CCCCCCCCCCCCCCCCC |  |  |  |  |  |  | 8.49 |  | 11.2 |  | 1.9 |
